# Screening results (PubChem)
# Rows were chosen to be rich in hits. Some 2.8% of all compounds tested hit in one or more screens of this group.
# NPY Y2 blocker – NPY-Y2 receptor antagonists, primary screen, cell-based. inhibition, % at 2.7 µM. Neuropeptide Y receptor type 2 (Homo sapiens), P49146. NPY-Y2 expressing cells, antagonist mode. 140,000 tested, 0.99% active; in the data active = inhibition above about 17%;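 note: 0% = vehicle with agonist challenge and 100% = reference antagonist with challenge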
# NPY-Y1 PAM-ag – NPY-Y1 receptor potentiators or agonists, primary screen, cell-based. Neuropeptide Y receptor type 1 (Homo sapiens), P25929. NPY-Y1 expressing cells, potentiator/agonist activation. activation, % at 3.6 µM. 220,000 tested, 0.37% active; in the data active = activation above about 33%, passing the limit was not always enough;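 note: cells stimulated with NPY at EC10 then isoproterenol at EC100; 0% = low agonist plus stimulus and 100% = saturating agonist plus stimulus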
# Target sequence (P25929 whole entry, looked up): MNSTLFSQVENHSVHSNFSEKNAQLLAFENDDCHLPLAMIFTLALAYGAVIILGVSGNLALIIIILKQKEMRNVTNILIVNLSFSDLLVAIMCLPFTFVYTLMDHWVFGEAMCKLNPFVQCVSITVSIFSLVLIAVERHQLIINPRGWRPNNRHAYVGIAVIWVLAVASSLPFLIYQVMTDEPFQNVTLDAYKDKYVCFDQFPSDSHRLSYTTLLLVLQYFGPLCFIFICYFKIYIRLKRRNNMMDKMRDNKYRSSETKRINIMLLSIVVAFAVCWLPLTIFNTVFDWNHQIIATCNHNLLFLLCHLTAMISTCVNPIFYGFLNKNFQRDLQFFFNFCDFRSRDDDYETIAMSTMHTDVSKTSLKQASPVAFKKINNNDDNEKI
# NPY-Y2 PAM-ag – NPY-Y2 potentiators or agonists, primary screen, cell-based; cells expressing NPY-Y2, potentiator/agonist read-out; activation, % at 3.6 µM; 220,000 tested, 0.45% active; in the data active = activation above about 27%;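 note: cells stimulated with NPY near EC25 plus isoproterenol at EC100; 0% = vehicle plus submaximal agonist and 100% = vehicle plus saturating agonist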
# MDM2 E3 inh – MDM2-luciferase reporter signal enhancers, primary screen, MDM2 E3 ligase inhibitor project, cell-based, luminescence, 1536-well; 210,000 tested, 0.11% active; cell-based MDM2 ubiquitination luciferase reporter, 2 h; 0 = plate control, 100 = twice control, blank-subtracted; AID 1230, 2008; signal enhancement, % at 5 µM;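 active = signal enhancement of 30% or more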;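 note: luminescence tracks abundance of the self-degrading MDM2-luciferase fusion protein; higher signal means inhibition of MDM2 E3 ligase activity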
#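 Timing – 2 h compound exposure at 37 °C · Assay system – mammalian cells stably expressing self-ubiquitinating, self-degrading MDM2 E3–luciferase fusion · Amount – 2000 cells seeded into each well · Measure – % luminescence enhancement versus blank-corrected plate control mean · Measured by – SteadyLite luminescence, 15 min reagent step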
# Measles CPE – compounds protecting cells from measles virus cytopathic effect, primary screen, measles RdRp inhibitor project, single point, MLSMR library, absorbance; Measles virus-infected cells, CPE protection; AID 841, 2007; 140,000 tested, 1.5% active; protection (pct of control), % at 4 µM; in the data active = protection mostly above about 24%, no sharp cut-off; inactive = mostly below about 26%
# NPY Y1 blocker – NPY-Y1 receptor antagonists, primary screen, cell-based; Neuropeptide Y receptor type 1 (Homo sapiens), P25929; HEK293-CNG Y1 cells, membrane potential fluorescence; NPY at EC95, then isoproterenol; inhibition, % at 3.6 µM; 200,000 tested, 1% active; AID 1040, 2008;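 active = inhibition above the campaign mean inhibition of all tested compounds plus 3 SD, cut at about 20% in these data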;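 note: 0% = DMSO wells given NPY plus isoproterenol and 100% = isoproterenol alone without NPY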
#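 Material: HEK293 Y1/CNG channel cell line; also added: NPY (25 nM), isoproterenol (1 µM), Ro 20-1724 (25 µM); doses: one concentration, 3.6 µM, in 0.4% DMSO; schedule: compound incubation 1 h at room temperature, readout 45 min post-stimulation; technique: membrane potential fluorescence; measure: fluorescence ratio normalized to % inhibition between controls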
# NPY1 antag ctr – NPY-Y1 receptor antagonists, selectivity check, counter-screen for NPY-Y2 antagonist project, cell-based; shares compounds with NPY Y2 blocker; cell-based NPY-Y1 antagonism counterscreen; inhibition, % at 3.6 µM; 710 tested, 19% active; AID 1256, 2008; in the data active = inhibition above about 20%;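 note: cells challenged with NPY then isoproterenol with cAMP sensed through a CNG channel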
# NPY-Y2 ant conf – NPY-Y2 receptor antagonists, retest of hits, confirmation, HEK293-CNG cells, membrane potential fluorescence, triplicate; AID 1257, 2008; shares compounds with NPY Y2 blocker; 710 tested, 32% active; inhibition, % at 2.8 µM; HEK293 NPY-Y2 CNG channel;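 active = mean inhibition of triplicate wells above the hit cutoff set in the primary screen, cut at about 17% in these data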;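 note: 0% = DMSO with NPY challenge and 100% = BIIE0246 high control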
# The depositor's hits bear a star; · = no result given.
SMILES,NPY Y2 blocker,NPY-Y1 PAM-ag,NPY-Y2 PAM-ag,MDM2 E3 inh,Measles CPE,NPY Y1 blocker,NPY1 antag ctr,NPY-Y2 ant conf
Cc1cccc(N2CCN(CC(=O)Nc3ccccc3[N+](=O)[O-])CC2)c1C,38.5*,14.7,2.8,-15.2,36.0,8.8,10.2,10.9
Cc1cc(S(=O)(=O)N2CCCC(C(=O)Nc3ccc(C(=O)O)cc3)C2)ccc1Cl (stereo unspecified),·,2.8,-3.5,-5.0,·,2.9,·,·
O=C1Cc2cc(CCN3CCN(c4nsc5ccccc45)CC3)c(Cl)cc2N1,·,-22.4,-13.4,·,·,8.2,·,·
CC1Cc2ccccc2N1C(=O)CSc1nnc2n1C(C)(C)Cc1ccccc1-2 (stereo unspecified),1.1,-2.4,-6.5,-29.0,1.7,1.1,·,·
O=C(NCCCn1ccnc1)/C(=C\c1cccs1)NC(=O)c1ccco1,3.1,-3.7,17.5,-5.9,5.3,3.0,·,·
O=C(NC1CCCCCC1)c1ccc(S(=O)(=O)NCc2ccco2)cc1,20.5*,-13.7,-11.0,-24.2,8.8,17.1,12.0,6.3
CCC1=Nc2ccc(Br)cc2C(c2ccccc2)N1CC(=O)OC (stereo unspecified),22.7*,6.2,-16.0,-5.1,7.9,14.1,13.0,23.4*
COc1ccc(C(=O)N/C(=C/c2cccs2)C(=O)NCCCn2ccnc2)cc1OC,21.6*,-3.4,-0.9,12.3,3.9,-2.0,-1.8,4.4
COc1cc(C(=O)OCCNC(=O)c2ccncc2)cc(OC)c1OC,0.5,-13.7,-4.4,-6.0,29.1,2.8,·,·
O=[N+]([O-])c1ccc(-c2csc(Nc3ccccc3)[n+]2Cc2ccccc2)cc1,18.7*,-4.2,11.8,-10.0,11.8,10.7,11.3,8.7
CCOC(=O)Cn1nc(C)n(-c2ccc(F)cc2)c1=O,·,18.6,10.1,-6.4,·,-2.2,·,·
COc1ccc([N+](=O)[O-])cc1N(CC(O)CN1CCCCC1)S(=O)(=O)c1ccc(C)cc1 (stereo unspecified),·,21.1,6.0,-13.2,·,1.2,·,·
O=C(N/N=C/c1ccco1)c1ccc(OCc2ccccc2)cc1,·,5.2,-3.0,-15.6,·,·,·,·
c1ccc(COc2ccc(OCCCCN3CCCCC3)cc2)cc1,26.6*,-21.3,-18.8,0.5,21.7,13.6,10.4,38.5*
CCOc1ccc(-n2cc(C(=O)Nc3cccc(Cl)c3)c3cc(OC)c(OC)cc3c2=O)cc1,17.7*,-61.8,-30.2,-10.1,6.8,12.9,11.7,20.3*
O=C(CN1CCN(c2cccc(C(F)(F)F)c2)CC1)Nc1cccc(C(F)(F)F)c1,17.4*,-54.1,-11.1,-4.8,14.7,5.1,24.3*,21.6*
CCOC(=O)C1(Cc2cccc(F)c2)CCN(Cc2cnn(CC)c2C)CC1,·,-2.9,10.2,19.2,·,8.4,·,·
O=C(/C=C/c1ccc(Br)cc1)N1CCN(c2cccc(C(F)(F)F)c2)CC1,19.4*,-9.1,-11.8,-10.5,20.6,6.6,24.0*,24.6*
CCOc1ccc(C(=O)C(CCC(CN(C)C)C(=O)c2ccc(OCC)cc2)CN(C)C)cc1 (stereo unspecified),7.9,-29.6,-19.6,-17.8,2.3,2.8,·,·
CCn1c(=N)n(CC(=O)C23CC4CC(CC(C4)C2)C3)c2ccccc21,26.7*,-0.8,4.8,-19.6,9.2,8.8,20.7*,32.1*
